Data as given in ChEMBL document CHEMBL4138171, “Design, synthesis and biological evaluation of novel aryldiketo acids with enhanced antibacterial activity against multidrug resistant bacterial strains” (Eur J Med Chem, 2018).

What was measured:
Assay type in all cases: functional
Staphylococcus aureus [1] = assay: Antibacterial activity against Norfloxacin-resistant Staphylococcus aureus 1199B over-expressing NorA after 16 hrs by microdilution method
Summary of the method: (§1)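 Broth microdilution in cation-adjusted Mueller-Hinton broth (20 mg/l Ca2+, 10 mg/L Mg2+), inoculum 5×10^5 CFU/mL. Compounds in DMSO, solvent under 1% in well, tested over 0.12-128 µg/ml. […] Each determined at least twice; values converted to µmol/L.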

Escherichia coli = assay: Antibacterial activity against Escherichia coli NCTC 12241 after 16 hrs by microdilution method; settings: NCTC 12241, 16 h
Summary of the method: (§2)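 Broth microdilution in cation-adjusted Mueller-Hinton broth (20 mg/l Ca2+, 10 mg/L Mg2+), inoculum 5×10^5 CFU/mL. Compounds from DMSO stocks, final DMSO <1%, tested over 0.12–128 µg/ml. Incubated 37 °C and read visually after 16 h. MIC is the lowest concentration with no visible growth, determined at least twice and converted to µmol/L.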

Enterococcus faecalis = assay: Antibacterial activity against Enterococcus faecalis NCTC 12697 after 16 hrs by microdilution method; settings: NCTC 12697, 16 h; summary of the method: as §2
Bacillus subtilis = assay: Antibacterial activity against Bacillus subtilis NCTC 10400 after 16 hrs by microdilution method; settings: NCTC 10400, 16 h; summary of the method: as §2
Staphylococcus aureus [2] = assay: Antibacterial activity against methicillin-sensitive Staphylococcus aureus NCTC 12981 after 16 hrs by microdilution method; settings: NCTC 12981, 16 h; summary of the method: as §2
Staphylococcus aureus [3] = assay: Antibacterial activity against methicillin-resistant Staphylococcus aureus NCTC 13373 after 16 hrs by microdilution method; settings: NCTC 13373, 16 h; summary of the method: as §1
Staphylococcus aureus [4] = assay: Antibacterial activity against erythromycin-resistant Staphylococcus aureus RN4220 after 16 hrs by microdilution method; settings: RN4220, 16 h; summary of the method: as §1
Staphylococcus aureus [5] = assay: Antibacterial activity against Staphylococcus aureus EMRSA-15 after 16 hrs by microdilution method; settings: EMRSA-15, 16 h; summary of the method: as §2
Staphylococcus aureus [6] = assay: Antibacterial activity against tetracycline/methicillin-resistant Staphylococcus aureus XU212 after 16 hrs by microdilution method; settings: XU212, 16 h; summary of the method: as §1

SMILES	MIC (Staphylococcus aureus [1])	MIC (Escherichia coli)	MIC (Enterococcus faecalis)	MIC (Bacillus subtilis)	MIC (Staphylococcus aureus [2])	MIC (Staphylococcus aureus [3])	MIC (Staphylococcus aureus [4])	MIC (Staphylococcus aureus [5])	MIC (Staphylococcus aureus [6])
O=C(O)/C(O)=C/C(=O)c1ccccc1	> 2660 µM	> 128 µg/mL							
O=C(O)/C(O)=C/C(=O)c1ccc2c(c1)CCCC2	520 µM	> 128 µg/mL	260 µM	> 128 µg/mL	> 128 µg/mL	> 128 µg/mL	> 128 µg/mL	520 µM	> 128 µg/mL
CCCCc1ccc(C(=O)/C=C(\O)C(=O)O)cc1	258 µM	> 128 µg/mL	129 µM	> 128 µg/mL	258 µM	258 µM	258 µM	258 µM	258 µM
COc1ccccc1C(=O)/C=C(\O)C(=O)O	> 128 µg/mL	> 128 µg/mL	> 128 µg/mL	> 128 µg/mL	> 128 µg/mL	> 128 µg/mL	> 128 µg/mL	> 128 µg/mL	> 128 µg/mL
COc1cccc(C(=O)/C=C(\O)C(=O)O)c1	> 128 µg/mL	> 128 µg/mL	> 128 µg/mL	> 128 µg/mL	> 128 µg/mL	> 128 µg/mL	> 128 µg/mL	> 128 µg/mL	> 128 µg/mL
CN1CCN(c2ccc(C(=O)/C=C(\O)C(=O)O)cc2)CC1	> 128 µg/mL	> 128 µg/mL	> 128 µg/mL	> 128 µg/mL	> 128 µg/mL	> 128 µg/mL	> 128 µg/mL	> 128 µg/mL	> 128 µg/mL
O=C(O)/C(O)=C/C(=O)c1ccc(-n2ccnc2)cc1	124 µM	> 128 µg/mL	496 µM	496 µM	> 128 µg/mL	248 µM	> 128 µg/mL	> 128 µg/mL	496 µM
Cc1cccc(C(=O)/C=C(\O)C(=O)O)c1	> 128 µg/mL	> 128 µg/mL	> 128 µg/mL	> 128 µg/mL	> 128 µg/mL	> 128 µg/mL	> 128 µg/mL	> 128 µg/mL	> 128 µg/mL
CC(C)(C)c1ccc(C(=O)/C=C(\O)C(=O)O)cc1	1030 µM	> 128 µg/mL					> 128 µg/mL	> 128 µg/mL	> 128 µg/mL
CC(C)c1ccc(C(=O)/C=C(\O)C(=O)O)c(C(C)C)c1	232 µM	> 128 µg/mL					232 µM	232 µM	464 µM
O=C(O)CCC(=O)c1ccc(-c2ccccc2)cc1 [FENBUFEN]	> 128 µg/mL	> 128 µg/mL			> 128 µg/mL	> 128 µg/mL	> 128 µg/mL	> 128 µg/mL	> 128 µg/mL
Cc1cc(C)c(C)c(C(=O)/C=C(\O)C(=O)O)c1C	> 128 µg/mL	> 128 µg/mL	516 µM	> 128 µg/mL	> 128 µg/mL	> 128 µg/mL	> 128 µg/mL	> 128 µg/mL	> 128 µg/mL
O=C(O)/C(O)=C/C(=O)c1ccc(N2CCOCC2)cc1	> 128 µg/mL	> 128 µg/mL	> 128 µg/mL	> 128 µg/mL	> 128 µg/mL	> 128 µg/mL	> 128 µg/mL	> 128 µg/mL	> 128 µg/mL
COc1c(N2C[C@@H]3CCCN[C@@H]3C2)c(F)cc2c(=O)c(C(=O)O)cn(C3CC3)c12 [MOXIFLOXACIN]	0.62 µM						0.31 µM		
O=C(O)/C(O)=C/C(=O)c1cccc(C(F)(F)F)c1	> 128 µg/mL	> 128 µg/mL	> 128 µg/mL	> 128 µg/mL	> 128 µg/mL	> 128 µg/mL	> 128 µg/mL	> 128 µg/mL	> 128 µg/mL
O=C(O)CCC(=O)c1cc(C2CCCCC2)ccc1C1CCCCC1	47 µM	> 128 µg/mL			94 µM	94 µM	47 µM	94 µM	47 µM

SMILES	MIC (Staphylococcus aureus [1])	MIC (Escherichia coli)	MIC (Enterococcus faecalis)	MIC (Bacillus subtilis)	MIC (Staphylococcus aureus [2])	MIC (Staphylococcus aureus [3])	MIC (Staphylococcus aureus [4])	MIC (Staphylococcus aureus [5])	MIC (Staphylococcus aureus [6])
COc1cc(C)c(C(=O)/C=C(\O)C(=O)O)cc1C	> 128 µg/mL	> 128 µg/mL	> 128 µg/mL	> 128 µg/mL	> 128 µg/mL	> 128 µg/mL	> 128 µg/mL	> 128 µg/mL	> 128 µg/mL
Cc1cc(C)c(C(=O)/C=C(\O)C(=O)O)cc1C	> 128 µg/mL	> 128 µg/mL	> 128 µg/mL	> 128 µg/mL	> 128 µg/mL	> 128 µg/mL	> 128 µg/mL	> 128 µg/mL	> 128 µg/mL
CC(=O)c1cc(C2CCCCC2)ccc1C1CCCCC1	450 µM	> 128 µg/mL			450 µM	450 µM	225 µM	225 µM	225 µM
Cc1cc(C(=O)/C=C(\O)C(=O)O)cc(C)c1O	> 128 µg/mL	> 128 µg/mL	> 128 µg/mL	> 128 µg/mL	> 128 µg/mL	> 128 µg/mL	> 128 µg/mL	> 128 µg/mL	> 128 µg/mL
CC(C)c1ccc(C(C)C)c(C(=O)/C=C(\O)C(=O)O)c1	232 µM	> 128 µg/mL					464 µM	232 µM	464 µM
O=C(O)/C(O)=C/C(=O)c1ccc(N2CCCC2)cc1	> 128 µg/mL	> 128 µg/mL	> 128 µg/mL	> 128 µg/mL	> 128 µg/mL	> 128 µg/mL	> 128 µg/mL	> 128 µg/mL	> 128 µg/mL
O=C(O)c1cn(C2CC2)c2cc(N3CCNCC3)c(F)cc2c1=O [CIPROFLOXACIN]			1.5 µM				0.76 µM		
O=C(O)/C(O)=C/C(=O)c1ccc(-c2ccccc2)cc1	477 µM	> 128 µg/mL					> 128 µg/mL	> 128 µg/mL	> 128 µg/mL
Cc1ccc(C(=O)/C=C(\O)C(=O)O)c(C)c1	> 128 µg/mL	> 128 µg/mL	> 128 µg/mL	> 128 µg/mL	> 128 µg/mL	> 128 µg/mL	> 128 µg/mL	> 128 µg/mL	> 128 µg/mL
CC(C)c1cc(C(C)C)c(C(=O)CCC(=O)O)c(C(C)C)c1	> 128 µg/mL	> 128 µg/mL			> 128 µg/mL	> 128 µg/mL	> 128 µg/mL	> 128 µg/mL	> 128 µg/mL
CCn1cc(C(=O)O)c(=O)c2cc(F)c(N3CCNCC3)cc21 [NORFLOXACIN]	106 µM		6.3 µM				> 128 µg/mL	3.3 µM	> 128 µg/mL
Cc1ccccc1C(=O)/C=C(\O)C(=O)O	> 128 µg/mL	> 128 µg/mL	> 128 µg/mL	> 128 µg/mL	> 128 µg/mL	> 128 µg/mL	> 128 µg/mL	> 128 µg/mL	> 128 µg/mL
C[C@H]1COc2c(N3CCN(C)CC3)c(F)cc3c(=O)c(C(=O)O)cn1c23 [LEVOFLOXACIN]	5.53 µM		1.4 µM				0.69 µM		
CN(C)c1ccc(C(=O)/C=C(\O)C(=O)O)cc1	> 128 µg/mL	> 128 µg/mL	> 128 µg/mL	> 128 µg/mL	> 128 µg/mL	> 128 µg/mL	> 128 µg/mL	> 128 µg/mL	> 128 µg/mL
O=C(O)/C(O)=C/C(=O)c1cccc(Br)c1	> 128 µg/mL	> 128 µg/mL	> 128 µg/mL	> 128 µg/mL	> 128 µg/mL	> 128 µg/mL	> 128 µg/mL	> 128 µg/mL	> 128 µg/mL
